Ecoli rRNA inh: inhibitors of bacterial rRNA selective over humanized ribosomes | E. coli WT GFP vs humanized-ribosome RFP mutants, fluorescence, 24 h; stronger effect = lower value; DMSO median 0, no signal -100 | GFP signal change (wild-type ribosome), % (test concentration not listed) | hit rate 1.6% among 350,000 | AID 720706;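 active = significant combined selectivity score with lowered wild-type GFP, culture density cut under 30%, mutant RFP and density less affected; inactive = any of these conditions unmet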
EWS-Fli inh: blocks EWS/Fli oncoprotein-driven transcription | A673 NR0B1-luciferase reporter, viability-normalised | inhibition, % at 12.6 µM | hit rate 0.67% among 350,000 | AID 651661;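 active = mean inhibition of at least 50% after viability correction, with every replicate also passing that limit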;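 also: firefly luciferase signal divided by Alamar Blue viability fluorescence both relative to DMSO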
E-selectin induc: induces E-selectin expression in human endothelial cells. activation, % at 7.58 µM. hit rate 0.37% among 260,000. AID 686992. P16581. HUVEC E-selectin immunofluorescence imaging; normalized: neutral wells 0, TNF-alpha wells 100;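 active = mean E-selectin-positive cell signal at least 10% of the positive control, reached in at least 60% of replicates, without over 20% cell loss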
Target sequence (P16581 whole entry, looked up): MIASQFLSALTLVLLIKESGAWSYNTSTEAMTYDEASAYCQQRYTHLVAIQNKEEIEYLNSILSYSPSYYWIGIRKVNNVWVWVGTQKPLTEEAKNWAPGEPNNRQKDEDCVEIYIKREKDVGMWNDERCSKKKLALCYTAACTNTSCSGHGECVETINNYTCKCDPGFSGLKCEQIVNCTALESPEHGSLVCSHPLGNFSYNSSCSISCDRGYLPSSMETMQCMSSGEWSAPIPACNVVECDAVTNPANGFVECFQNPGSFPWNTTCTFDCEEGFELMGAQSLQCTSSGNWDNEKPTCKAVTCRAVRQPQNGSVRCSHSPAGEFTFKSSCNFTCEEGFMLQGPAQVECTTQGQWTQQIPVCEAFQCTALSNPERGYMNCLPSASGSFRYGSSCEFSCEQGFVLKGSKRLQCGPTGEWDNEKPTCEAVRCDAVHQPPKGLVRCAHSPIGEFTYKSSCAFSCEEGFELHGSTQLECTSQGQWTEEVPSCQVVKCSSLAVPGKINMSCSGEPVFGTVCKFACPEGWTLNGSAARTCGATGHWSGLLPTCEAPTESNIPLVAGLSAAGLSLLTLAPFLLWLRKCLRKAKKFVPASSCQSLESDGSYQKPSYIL
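Assay system: HUVEC, human umbilical vein endothelial cells / Amount: 3,000 HUVEC/well / Controls: TNF-alpha positive control, DMSO neutral control / Compound dosing: single concentration / Medium: EGM-2 over gelatin coat / Evaluation: percent E-selectin-positive cells / Signal: immunofluorescence imaging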
LGR2 inh: blocks bursicon-induced cAMP signaling via Drosophila LGR2. HEK293 LGR2, CRE-luciferase, bursicon-stimulated, 4 h. inhibition, % at 9.99 µM. hit rate 0.35% among 380,000. AID 720647;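 active = drop in luminescence signal, shown as inhibition above about 50% in the replicate tests, limit read from the data, passing the limit was not always enough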;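 also: agonist challenge used bursicon conditioned medium at about half maximal strength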
Large screens that a line does not name were inactive; ! = a repeat was not active. The list is not random: actives were taken first. Their share in the collection is about 2.4%.

CNC[C@H]1Oc2c(NC(C)=O)cccc2C(=O)N(C)C[C@@H]1C	none (no result: EWS-Fli inh, E-selectin induc, LGR2 inh)
O=C(NCCCCc1ccccc1)c1cccc(NC(=O)c2ccccc2)c1	none
CC1=Nc2ccccc2N=C(NC(=O)CSC(=S)N2CCCCC2)C1c1ccccc1 (stereo unspecified)	Ecoli rRNA inh -21
CN(C)c1ccc(/C=C2\SC(=O)N(CC(O)Cn3c4ccccc4c4ccccc43)C2=O)cc1 (stereo unspecified)	none (no result: Ecoli rRNA inh, EWS-Fli inh, E-selectin induc)
CCOC(=O)c1c(C)[nH]c(C)c1S(=O)(=O)NCC1CCN(Cc2ccccc2F)CC1	none (no result: EWS-Fli inh, E-selectin induc)
CC1(C(=O)NS(=O)(=O)c2ccc(Cl)s2)CCN1C(=O)C1(c2ccccc2)CCCC1 (stereo unspecified)	Ecoli rRNA inh -31
C[C@@H]1CN([C@@H](C)CO)C(=O)c2cc(NS(=O)(=O)c3ccccc3)ccc2O[C@H]1CN(C)S(=O)(=O)c1cn(C)cn1	none
COc1ccc(CN(C)C[C@H]2Oc3ccc(NC(=O)Nc4c(C)noc4C)cc3CC(=O)N([C@@H](C)CO)C[C@@H]2C)cc1	none
CCOC(=O)c1c(C)[nH]c(C(=O)OCC(=O)Nc2sccc2C(N)=O)c1C	LGR2 inh 71
Cc1c(Cl)sn(-c2ccc(Cl)cc2)c1=O	EWS-Fli inh 64.6 (no result: E-selectin induc)
Cc1cc(Cl)ccc1C(=O)C1CCCN(C(=O)c2ccoc2)C1 (stereo unspecified)	Ecoli rRNA inh -25
CCOC(=O)C1=C(c2ccccc2)NC(=O)NC1c1ccc(O)c(Cl)c1 (stereo unspecified)	EWS-Fli inh 68 (no result: E-selectin induc)
O=C(Nc1ccc(Cl)cc1)N1C[C@H]2[C@@H](c3ccccc31)[C@H](CO)N2C(=O)C1CC1	none
COc1ccc(CCN2C(=O)c3cccc4c(C(=O)N5CCCCC5)ccc(c34)C2=O)cc1OC	LGR2 inh 101.7
Cc1nn(-c2nc3ccccc3[nH]2)c(=O)c2ccccc12	EWS-Fli inh 88, LGR2 inh 103
CCn1nc(C)c(NC(=O)c2ccc(Cl)cc2)c1C	none
CCn1c(-c2c[nH]c3ccccc23)n[nH]c1=S	Ecoli rRNA inh -20 (no result: E-selectin induc)
COc1ccc(C(=O)NC(=S)NCc2cccnc2)cc1OC	Ecoli rRNA inh -29
CN(C)C(=O)C[C@H]1C=C[C@@H](NS(=O)(=O)c2ccccc2)[C@@H](CO)O1	none
CCCC(=O)Nc1ccc2c(c1)C(=O)N(C)C[C@@H](OC)[C@@H](C)CN(C(C)=O)[C@H](C)CO2	none
COc1ccc(/C=N/NC(=O)c2cc[n+]([O-])cc2)cc1	E-selectin induc 42
CCCC#Cc1ccc([C@@H]2[C@H](CO)N3C(=O)CN(C(=O)NC4CCCC4)C[C@@H]23)cc1	none
O=C(Nc1cccc(Cl)c1)N1C[C@@H]2[C@H](c3ccccc31)[C@H](CO)N2C(=O)c1cccnc1	Ecoli rRNA inh -20
Cc1ccc(NC(=O)CO/N=C(\N)c2nonc2N)cc1C	none (no result: E-selectin induc)
Cc1ccc2c(c1)sc(=NC(=O)c1cccs1)n2C	EWS-Fli inh 78, LGR2 inh 96 (no result: E-selectin induc)
C[C@H]1CCCCO[C@@H](CN(C)C(=O)c2ccncc2)[C@@H](C)CN([C@@H](C)CO)C(=O)c2cc(N(C)C)ccc2O1	none
COCC(C)n1c(C)cc(C(=O)CSc2nnnn2-c2ccc(O)cc2)c1C (stereo unspecified)	Ecoli rRNA inh -28 (no result: E-selectin induc)
C/C=C/c1ccc2c(c1)O[C@@H](CN(C)C(C)=O)[C@@H](C)CN([C@H](C)CO)S2(=O)=O	none
NC(=O)C1CCN(C2=C(NS(=O)(=O)c3ccc(Br)cc3)C(=O)c3ccccc3C2=O)CC1	Ecoli rRNA inh -31 (no result: E-selectin induc)
O=C(CCCc1ccccc1)Nc1cccc(C(=O)O)c1	EWS-Fli inh inconclusive, LGR2 inh 82 (no result: E-selectin induc)
COc1ccc(/C=C/c2cc(C(=O)O)c3ccccc3n2)cc1	EWS-Fli inh 70 (no result: E-selectin induc)
COc1ccc(-n2cnc3cc([N+](=O)[O-])ccc32)cc1	none
Nc1c(C(=O)N2CCOCC2)sc2nc3c(cc12)CCCC3	LGR2 inh 71
COc1cc(/C=C(/C(=O)O)c2ccc(-c3ccccc3)cc2)cc(OC)c1OC	none
CCC(CC)C(=O)Nc1c(C(=O)N2CCN(c3ccccc3)CC2)oc2ccccc12	Ecoli rRNA inh -30 (no result: EWS-Fli inh)
COc1cccc(/C=N/NC(=O)N/N=C/c2cccc(OC)c2O)c1O	Ecoli rRNA inh -31
COc1cccc(CNc2ccccn2)c1O	none (no result: E-selectin induc)
N#C/C(=C\c1c[nH]c2ccccc12)C(=O)NC1CCCC1	Ecoli rRNA inh -35
C[C@@H]1CN([C@@H](C)CO)C(=O)c2cc(NC(=O)Nc3ccc(F)cc3)ccc2O[C@@H]1CN(C)Cc1ccc(-c2ccccc2)cc1	E-selectin induc inconclusive
Cc1ccc(C(=O)Nc2cccc(NC(=O)c3cccnc3)c2)cc1	none (no result: E-selectin induc)
Cc1cc(C)cc(NC(=O)COC(=O)CCC2CCCC2)c1	none (no result: E-selectin induc)
CC(C)NC(=O)NCC[C@@H]1CC[C@H](NC(=O)c2ccc(F)cc2)[C@H](CO)O1	none
C[C@@H]1CN([C@H](C)CO)C(=O)Cc2cc(NS(=O)(=O)c3ccc(Cl)cc3)ccc2O[C@H]1CN(C)C(=O)NC1CCCCC1	none
COc1ccc2c3c([nH]c2c1)[C@H](CO)N(Cc1cc(F)ccc1F)CC31CCN(C(C)=O)CC1	none
C=CCNC(=O)N1c2ccccc2Sc2ccccc21	Ecoli rRNA inh -24
CC(C)NC(=O)N(C)C[C@H]1OCCCC[C@@H](C)Oc2ccc(NC(=O)c3ccccc3)cc2C(=O)N([C@H](C)CO)C[C@@H]1C	none (no result: EWS-Fli inh)
O=C(Nc1ccc([N+](=O)[O-])cc1)NN1CCCCCC1	Ecoli rRNA inh -1.6
O=C(N/N=C/c1cc(Cl)cc(Cl)c1O)c1ccncc1	Ecoli rRNA inh -19 (no result: E-selectin induc)
COc1ccc(NC(=O)c2cc([N+](=O)[O-])ccc2O)cc1	EWS-Fli inh 73, LGR2 inh 96 (no result: E-selectin induc)
Cc1noc(C)c1S(=O)(=O)N(C)C[C@@H]1OCCCC[C@H](C)Oc2ccc(NC(=O)CCCN(C)C)cc2C(=O)N([C@H](C)CO)C[C@@H]1C	none
O=C(NC12CC3CC(CC(C3)C1)C2)N1CCN(c2ncccn2)CC1	Ecoli rRNA inh -21
Cc1ccc(S(=O)(=O)Nc2ccc3c(c2)C(=O)N([C@H](C)CO)C[C@H](C)[C@H](CN(C)Cc2ccc(C(F)(F)F)cc2)O3)cc1	none
C/C(=N\Nc1cccc2cccnc12)c1ccccc1O	none (no result: E-selectin induc)
CCCCN(C)CCNS(=O)(=O)c1ccc2c(c1)n(C)c(=O)c(=O)n2C	E-selectin induc 164
CCOc1ccc(NC(=S)NNC(=S)Nc2cccc(C(F)(F)F)c2)cc1	Ecoli rRNA inh -28.4
CN(C)S(=O)(=O)c1ccc(C(=O)OCC(=O)c2ccc3c(c2)NC(=O)CO3)cc1	none
O=C(C[C@@H]1C=C[C@H](NC(=O)c2ccc(F)cc2)[C@H](CO)O1)NCc1ccncn1	none
Cc1ccc(-c2csc(NC(=O)C3CCN(S(=O)(=O)c4cccs4)CC3)n2)cc1	none (no result: Ecoli rRNA inh, EWS-Fli inh, E-selectin induc)
CN(C)c1ccc(-c2ccnc3c2CC(C)(C(=O)NCc2ccccc2)O3)cc1 (stereo unspecified)	EWS-Fli inh 61 (no result: Ecoli rRNA inh)

Source: PubChem BioAssay (Broad Institute)
